Changes are numbered by the printed parent chain.
Legend:
Experiment in all cases: TEVC deactivation time
Format in all cases: cell-based
Conditions in all cases: after 100 μM ATP or 10 μM BzATP
rP2X7-I214G = target: T1, rP2X7-I214G (Rattus norvegicus, UniProt Q64663, I214G)
T1 sequence (Q64663 1-595 I214G): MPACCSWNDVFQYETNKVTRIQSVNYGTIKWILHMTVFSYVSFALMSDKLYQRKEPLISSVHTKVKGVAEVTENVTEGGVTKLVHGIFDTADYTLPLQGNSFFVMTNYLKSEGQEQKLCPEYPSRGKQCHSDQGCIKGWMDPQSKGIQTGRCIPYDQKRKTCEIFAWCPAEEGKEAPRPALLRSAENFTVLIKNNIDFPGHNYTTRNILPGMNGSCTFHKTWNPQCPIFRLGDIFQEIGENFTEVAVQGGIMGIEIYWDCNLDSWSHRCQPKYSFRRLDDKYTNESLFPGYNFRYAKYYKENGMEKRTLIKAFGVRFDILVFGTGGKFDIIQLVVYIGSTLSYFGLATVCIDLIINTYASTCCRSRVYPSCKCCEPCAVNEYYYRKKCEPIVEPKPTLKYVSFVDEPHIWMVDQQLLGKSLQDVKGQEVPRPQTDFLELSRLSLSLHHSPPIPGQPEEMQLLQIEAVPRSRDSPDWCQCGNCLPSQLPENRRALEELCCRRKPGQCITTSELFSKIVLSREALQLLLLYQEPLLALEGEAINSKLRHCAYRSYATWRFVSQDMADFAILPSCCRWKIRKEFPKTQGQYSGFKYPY
Outline: (§1)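 Xenopus oocytes injected with 50 nL of 10 ng/µL mutant rP2X7 mRNA, expressed ~20 h, clamped in pH 7.4 HEPES buffer with 0.1 mM flufenamic acid and EDTA. Currents were evoked by 100 µM ATP or 10 µM BzATP. τ is the time for current to return to 63% of baseline after agonist removal, from a one- or two-phase decay fit. Done in triplicate over first to third applications per oocyte; mean ± SD.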

rP2X7-R125A/I214A = target: T2, rP2X7-R125A/I214A (Rattus norvegicus, UniProt Q64663, I214A/R125A)
T2 sequence (Q64663 1-595 R125A/I214A): T1 sequence (Q64663 1-595 I214G) with R125A, G214A
Outline: as §1

rP2X7-Q143A/I214A = target: T3, rP2X7-Q143A/I214A (Rattus norvegicus, UniProt Q64663, I214A/Q143A)
T3 sequence (Q64663 1-595 Q143A/I214A): T1 sequence (Q64663 1-595 I214G) with Q143A, G214A
Outline: as §1

rP2X7-R125A = target: T4, rP2X7-R125A (Rattus norvegicus, UniProt Q64663, R125A)
T4 sequence (Q64663 1-595 R125A): T1 sequence (Q64663 1-595 I214G) with R125A, G214I
Outline: as §1

deactivation lifetime τ (rP2X7-I214G) | deactivation lifetime τ (rP2X7-R125A/I214A) | deactivation lifetime τ (rP2X7-Q143A/I214A) | deactivation lifetime τ (rP2X7-R125A) | Compound
2.9 ± 0.2 s | 3.7 ± 0.8 s | 2.9 ± 1.0 s | 3.5 ± 0.6 s | Nc1ncnc2c1ncn2[C@@H]1O[C@H](COP(=O)(O)OP(=O)(O)OP(=O)(O)O)[C@@H](O)[C@H]1O [ATP]
8.9 ± 2.2 s | 23 ± 13 s | 4.3 ± 1.7 s | 18 ± 3.7 s | BzATP
